Experimental data as given in ChEMBL document CHEMBL4699431, “Design and synthesis of substituted (1-(benzyl)-1H-1,2,3-triazol-4-yl)(piperazin-1-yl)methanone conjugates: study on their apoptosis inducing ability and tubulin polymerization inhibition” (RSC Med Chem, 2020).
pIC50: −log10 of the molar value. Calls of active or inactive are those of the source. The calls are words filed in the database; no cut-off is given here.

What was measured:
BT-474 [1] = test: Induction of apoptosis in human BT-474 cells assessed as membrane bleeding incubated for 48 hrs by acridine orange/ethidium bromide double staining-based fluorescence microscopic analysis; type: functional, cell-based; settings: dose microM 0.5-2.5, time 48.0 hrs
Method in brief: (§1)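 Plated at 5×10^4 cells/well, treated after 24 h and held 48 h at 37 °C, 5% CO₂. Acridine orange and ethidium bromide (10 µg/mL each) added in equal volumes, then cells viewed by fluorescence microscopy at 200x.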

BT-474 [2] = test: Induction of mitochondrial membrane potential loss in human BT-474 cells assessed as depolarized cell population (P2) at 0.5 uM incubated for 48 hrs by JC1 staining based flow cytometry (reference value: 0.48 %); type: functional
Method in brief: (§2)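 Cells (1x10⁶/mL) adhered overnight, then exposed to 0.5, 1 and 2.5 μM for 48 h. Collected, PBS-washed, incubated with JC-1 dye (1 μM) for 30 min at 37 °C, washed twice, trypsinized, centrifuged and read by flow cytometry.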

BT-474 [3] = test: Cell cycle arrest in human BT-474 cells assessed as increase in accumulation in G1 phase at 2.5 uM by propidium iodide staining based flow cytometry(reference value: 4.06%); type: functional
Method in brief: (§3)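 Seeded at 1 x 10⁵ cells/well, after 24 h serum-starved 6 h to synchronize, then returned to FBS-containing medium and treated at 0.5, 1 and 2.5 μM. Harvested cells were PBS-washed, fixed in ice-cold 70% ethanol, stained with propidium iodide (50 μg/mL) plus RNase A for 20 min at 37 °C in the dark. About 10,000 events analysed by flow cytometry.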

BT-474 [4] = test: Induction of mitochondrial membrane potential loss in human BT-474 cells assessed as depolarized cell population (P1) at 1 uM incubated for 48 hrs by JC1 staining based flow cytometry (reference value: 98.09 %); type: functional; method in brief: as §2
HaCaT = test: Cytotoxicity against human HaCaT cells assessed as reduction in cell viability incubated for 48 hrs by MTT assay; type: functional, cell-based
Method in brief: (§4)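 Cells plated at 3000-4500 per well and treated after 24 h. DMSO stocks (20 mM) were diluted in medium to final DMSO <0.1%, twofold series […], 48 h. MTT (0.5 mg/mL) was added for 4 h, formazan dissolved in DMSO, absorbance read at 570 nm.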

Tubulin (Homo sapiens) [5] = target: T1, Tubulin (Homo sapiens) (UniProt P68371+Q9H4B7+P0DPH7+P68366+Q13509+Q71U36+P04350+Q3ZCM7+P07437+P68363+Q9BQE3+Q6PEY2+Q13885+Q9BVA1+Q9BUF5); test: Inhibition of tubulin polymerization in human BT-474 cells assessed as microtubule disruption at 2 uM by immunohistochemistry assay; type: cell-based
Method in brief: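 Cells on glass coverslips exposed 48 h to 2 μM, with CA-4 as positive control. Fixed in 4% paraformaldehyde 20 min, permeabilized with 0.2% Triton X-100 5 min, held in methanol overnight at 4 °C, blocked in 1% BSA 60 min. Stained with α-tubulin antibody (1:1000, 2 h) then FITC anti-mouse secondary 1 h; microtubule network imaged by confocal microscopy.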

BT-474 [6] = test: Induction of morphological changes in human BT-474 cells assessed as cell shrinkage incubated for 48 hrs by phase-contrast microscope method; type: functional, cell-based; settings: dose microM 0.5-2.5, time 48.0 hrs
Method in brief: (§5)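 Plated at 5×10^4 cells/well, dosed after 24 h at 0.5, 1 and 2.5 μM. After 48 h, morphology was examined and photographed under phase-contrast microscopy.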

BT-474 [7] = test: Cytotoxicity against human BT-474 cells assessed as reduction in cell viability incubated for 48 hrs by MTT assay; type: functional, cell-based; settings: BT-474, 48 h; method in brief: as §4
NCI-H460 = test: Cytotoxicity against human NCI-H460 cells assessed as reduction in cell viability incubated for 48 hrs by MTT assay; type: functional, cell-based; settings: NCI-H460, 48 h; method in brief: as §4
BT-474 [8] = test: Cell cycle arrest in human BT-474 cells assessed as increase in accumulation in G1 phase at 1 uM by propidium iodide staining based flow cytometry(reference value: 4.06%); type: functional; method in brief: as §3
BT-474 [9] = test: Cell cycle arrest in human BT-474 cells assessed as increase in accumulation in G2/M phase at 1 uM by propidium iodide staining based flow cytometry(reference value: 19.35%); type: functional; method in brief: as §3
BT-474 [10] = test: Cell cycle arrest in human BT-474 cells assessed as increase in accumulation in G2/M phase at 2.5 uM by propidium iodide staining based flow cytometry(reference value: 19.35%); type: functional; method in brief: as §3
BT-474 [11] = test: Induction of mitochondrial membrane potential loss in human BT-474 cells assessed as depolarized cell population (P1) at 2.5 uM incubated for 48 hrs by JC1 staining based flow cytometry (reference value: 98.09 %); type: functional; method in brief: as §2
BT-474 [12] = test: Inhibition of clonogenicity in human BT-474 cells assessed as reduction in colony formation measured after 7 days by crystal violet staining; type: functional, cell-based; settings: dose microM 0.5-2.5, time 7.0 day
Method in brief: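 100 cells/well in 6-well plates; after overnight attachment, treated 12 h, then grown in fresh medium at 37 °C, 5% CO₂ with medium changed every 2 days. Colonies fixed and stained with 1% crystal violet in methanol for 3 h, counted by imaging, expressed as percent of untreated control.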

BT-474 [13] = test: Induction of morphological changes in human BT-474 cells assessed reduction in number of viable cells incubated for 48 hrs by phase-contrast microscope method; type: functional, cell-based; settings: dose microM 0.5-2.5, time 48.0 hrs; method in brief: as §5
BT-474 [14] = test: Cell cycle arrest in human BT-474 cells assessed as increase in accumulation in G1 phase at 0.5 uM by propidium iodide staining based flow cytometry(reference value: 4.06%); type: functional; method in brief: as §3
BT-474 [15] = test: Induction of mitochondrial membrane potential loss in human BT-474 cells assessed as depolarized cell population (P2) at 1 uM incubated for 48 hrs by JC1 staining based flow cytometry (reference value: 0.48 %); type: functional; method in brief: as §2
BT-474 [16] = test: Induction of apoptosis in human BT-474 cells assessed as chromatin condensation incubated for 48 hrs by acridine orange/ethidium bromide double staining-based fluorescence microscopic analysis; type: functional, cell-based; settings: dose microM 0.5-2.5, time 48.0 hrs; method in brief: as §1
BT-474 [17] = test: Cell cycle arrest in human BT-474 cells assessed as increase in accumulation in S phase at 0.5 uM by propidium iodide staining based flow cytometry(reference value: 2.22%); type: functional; method in brief: as §3
BT-474 [18] = test: Cell cycle arrest in human BT-474 cells assessed as increase in accumulation in S phase at 2.5 uM by propidium iodide staining based flow cytometry(reference value: 2.22%); type: functional; method in brief: as §3
Tubulin (Homo sapiens) [19] = target: T1, Tubulin (Homo sapiens); test: Inhibition of tubulin (unknown origin) polymerization by cell free in vitro assay; type: protein-complex assay
BT-474 [20] = test: Cell cycle arrest in human BT-474 cells assessed as decrease in G0/G1 accumulation in phase at 0.5 uM by propidium iodide staining based flow cytometry(reference value: 60.53%); type: functional; parameters: scale not given: the % may be the effect or the level left; method in brief: as §3
BT-474 [21] = test: Induction of mitochondrial membrane potential loss in human BT-474 cells assessed as depolarized cell population (P1) at 0.5 uM incubated for 48 hrs by JC1 staining based flow cytometry (reference value: 98.09 %); type: functional; method in brief: as §2
BT-474 [22] = test: Cell cycle arrest in human BT-474 cells assessed as decrease in G0/G1 accumulation in phase at 1 uM by propidium iodide staining based flow cytometry(reference value: 60.53%); type: functional; parameters: scale not given: the % may be the effect or the level left; method in brief: as §3
BT-474 [23] = test: Cell cycle arrest in human BT-474 cells assessed as increase in accumulation in G2/M phase at 0.5 uM by propidium iodide staining based flow cytometry(reference value: 19.35%); type: functional; method in brief: as §3
BT-474 [24] = test: Induction of apoptosis in human BT-474 cells assessed as chromatin condensation at 0.5 to 2.5 uM incubated for 24 hrs by DAPI staining based DAPI staining based confocal microscopic analysis; type: functional, cell-based; settings: dose microM 0.5-2.5, time 24.0 hrs

O=C(c1cn(Cc2cccc(Oc3ccccc3)c2)nn1)N1CCN(S(=O)(=O)c2ccc(Br)cc2)CC1
Activity (BT-474 [1]): Dose-dependent effect
Activity (BT-474 [2]): 50.48%
Activity (BT-474 [3]): 11.3%
Activity (BT-474 [4]): 41.46%
pIC50 (HaCaT): 5.43
inhibition (Tubulin (Homo sapiens) [5]): Active
Activity (BT-474 [6]): Active
pIC50 (BT-474 [7]): 6.00
pIC50 (NCI-H460): 5.31
Activity (BT-474 [8]): 9.41%
Activity (BT-474 [9]): 62.72%
Activity (BT-474 [10]): 63.41%
Activity (BT-474 [11]): 10.81%
inhibition (BT-474 [12]): Dose-dependent effect
Activity (BT-474 [13]): Active
Activity (BT-474 [14]): 11%
Activity (BT-474 [15]): 61.44%
Activity (BT-474 [16]): Dose-dependent effect
Activity (BT-474 [17]): 7.02%
Activity (BT-474 [18]): 5.57%
inhibition (Tubulin (Homo sapiens) [19]): Active
Activity (BT-474 [20]): 10.83%
Activity (BT-474 [21]): 50.26%
Activity (BT-474 [22]): 9.64%
Activity (BT-474 [23]): 58.93%
Activity (BT-474 [24]): Active
